{
  "source": "paper PMC7816766",
  "about": "(Journal of Medicinal Chemistry, 2020)",
  "key": {"[1]": {"target": "T1, STAT1:STAT1 homodimers (Mus musculus, UniProt P42225)", "T1 sequence (P42225 2-749 limits assumed)": "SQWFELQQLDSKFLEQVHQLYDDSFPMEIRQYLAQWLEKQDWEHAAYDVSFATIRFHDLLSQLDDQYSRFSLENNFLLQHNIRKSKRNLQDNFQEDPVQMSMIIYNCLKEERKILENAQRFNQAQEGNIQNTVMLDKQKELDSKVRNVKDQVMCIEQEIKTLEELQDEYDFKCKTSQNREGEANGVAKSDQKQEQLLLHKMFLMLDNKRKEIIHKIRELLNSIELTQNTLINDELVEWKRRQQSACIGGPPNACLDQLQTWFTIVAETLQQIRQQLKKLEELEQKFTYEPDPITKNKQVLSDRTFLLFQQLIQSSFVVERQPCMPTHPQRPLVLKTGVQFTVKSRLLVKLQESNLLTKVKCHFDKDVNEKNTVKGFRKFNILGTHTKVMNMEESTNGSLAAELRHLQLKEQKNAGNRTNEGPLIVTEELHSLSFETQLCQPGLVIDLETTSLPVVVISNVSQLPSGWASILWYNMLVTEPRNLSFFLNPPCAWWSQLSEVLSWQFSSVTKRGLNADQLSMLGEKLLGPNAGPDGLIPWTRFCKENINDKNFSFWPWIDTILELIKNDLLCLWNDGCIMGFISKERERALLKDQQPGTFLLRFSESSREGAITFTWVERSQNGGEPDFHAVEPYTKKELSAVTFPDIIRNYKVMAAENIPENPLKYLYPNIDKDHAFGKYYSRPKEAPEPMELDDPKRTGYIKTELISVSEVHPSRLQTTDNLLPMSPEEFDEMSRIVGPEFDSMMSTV", "type": "biochemical", "conditions": "10 µM, MGFe probe (Fig. S6)"}, "[2]": {"test_system": "STAT5:STAT5 homodimers", "type": "biochemical", "conditions": "10 µM, MGFe probe (Fig. S6)"}, "[3]": {"test_system": "MDA-MB-468 cells", "assay": "CyQuant cell viability assay, MDA-MB-468", "type": "cell-based", "conditions": "Homo sapiens, MDA-MB-468, 72 h, read-out: Cell viability EC50 MDA-MB-468", "in_short": "(§1)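 Cells in 96-well plates were treated with test compound over a range of concentrations for 72 h, then assayed with CyQuant. Viability was normalised to control as % and plotted against concentration to derive EC50. Media: MCF-10A in DMEM/F12 with 5% horse serum, EGF, insulin and hydrocortisone; other lines in DMEM with 10% heat-inactivated FBS.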"}, "[4]": {"test_system": "MCF-10A cells", "assay": "CyQuant cell viability assay, MCF-10A", "type": "cell-based", "conditions": "Homo sapiens, 72 h, read-out: Cell viability EC50 MCF-10A", "in_short": "as §1"}, "[5]": {"test_system": "MDA-MB-231 or MDA-MB-468 cells", "assay": "Cell viability/growth of breast cancer cells harboring active STAT3", "type": "cell-based, human"}, "[6]": {"test_system": "MDA-MB-231 cells", "assay": "Clonogenic", "type": "cell-based, human", "conditions": "treated once", "in_short": "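Cells were seeded as single-cell cultures at 250 cells per well. They were treated once the next day with test compound at 0–1 μM and cultured until large colonies were visible. Colonies were stained with crystal violet for 4 h and photographed. Data came from three independent determinations.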"}, "[7]": {"test_system": "MDA-MB-231 cells", "assay": "Cell growth by trypan blue exclusion/phase-contrast microscopy, MDA-MB-231", "type": "cell-based, human", "conditions": "2 μM"}, "[8]": {"test_system": "MCF-7 cells", "assay": "Cell growth by trypan blue exclusion/phase-contrast microscopy, MCF-7", "type": "cell-based, human", "conditions": "2 μM", "in_short": "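Cells cultured in 6-well plates and treated once with 2 μM test compound. Every 24 h (up to 96 h), cells were harvested and viable cells counted by trypan blue exclusion under phase-contrast microscopy. Counts were plotted against treatment duration. Cells were grown in DMEM with 10% heat-inactivated FBS.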"}, "[9]": {"test_system": "STAT3 DNA-binding activity in MDA-MB-468 cells", "assay": "Constitutive STAT3 DNA-binding activity in treated breast cancer cells", "type": "cell-based, human", "conditions": "for earliest time of inhibition of STAT3 DNA-binding activity in cells: MDA-MB-468; for constitutive STAT3 DNA-binding activity in cells: cells treated with 1–5 μM (BBI-608 0.5–5 μM, 2–3 h)", "in_short": "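MDA-MB-468 cells were treated with 5 μM test compound for 1–3 h; controls received 0.05% DMSO. Nuclear extracts of equal total protein were incubated with 33P-labelled hSIE probe (c-fos m67 variant) for 30 min at 30 °C. STAT3:DNA complexes were then resolved by EMSA. Results came from two to three independent determinations.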"}, "[10]": {"test_system": "pY705STAT3", "assay": "Immunoblotting for pY705STAT3 in treated breast cancer cells", "type": "cell-based, human", "conditions": "1–5 μM, 0–24 h (BBI-608 0.5–5 μM, 2–3 h)", "in_short": "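Controls received 0.05% DMSO. Equal-protein RIPA whole-cell lysates were immunoblotted for pY705STAT3, STAT3 and tubulin. Results came from two to three independent determinations.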"}, "[11]": {"target": "STAT3 (Mus musculus, UniProt P42227)", "sequence (P42227 2-770 limits assumed)": "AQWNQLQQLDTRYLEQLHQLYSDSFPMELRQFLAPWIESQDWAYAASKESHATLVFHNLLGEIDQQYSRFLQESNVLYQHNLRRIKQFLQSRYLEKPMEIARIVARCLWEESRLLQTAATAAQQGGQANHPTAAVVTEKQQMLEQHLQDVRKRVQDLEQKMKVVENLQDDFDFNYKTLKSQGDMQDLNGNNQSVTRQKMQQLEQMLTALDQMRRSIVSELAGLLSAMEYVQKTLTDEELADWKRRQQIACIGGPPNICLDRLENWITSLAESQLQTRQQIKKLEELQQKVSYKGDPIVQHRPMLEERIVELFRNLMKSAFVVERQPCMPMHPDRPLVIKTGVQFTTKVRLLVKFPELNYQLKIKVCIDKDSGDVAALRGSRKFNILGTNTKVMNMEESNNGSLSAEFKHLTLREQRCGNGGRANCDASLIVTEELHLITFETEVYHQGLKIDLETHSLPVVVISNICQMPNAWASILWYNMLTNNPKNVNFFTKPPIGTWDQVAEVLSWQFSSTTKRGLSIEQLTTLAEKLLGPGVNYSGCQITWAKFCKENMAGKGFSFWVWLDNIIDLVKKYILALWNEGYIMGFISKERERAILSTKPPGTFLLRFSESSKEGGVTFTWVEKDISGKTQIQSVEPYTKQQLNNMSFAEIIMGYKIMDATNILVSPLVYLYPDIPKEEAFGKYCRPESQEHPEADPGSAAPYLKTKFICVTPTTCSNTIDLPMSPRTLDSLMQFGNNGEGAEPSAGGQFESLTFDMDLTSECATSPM", "type": "biochemical", "conditions": "for direct effect on STAT3 activity in the DNA-binding assay/EMSA: up to 10 μM"}, "[12]": {"test_system": "MCF-7 cells", "assay": "CyQuant cell viability assay, MCF-7", "type": "cell-based, human", "in_short": "as §1"}, "[13]": {"test_system": "MDA-MB-231 cells", "assay": "CyQuant cell viability assay, MDA-MB-231", "type": "cell-based", "conditions": "Homo sapiens, MDA-MB-231, 72 h, read-out: Cell viability EC50 MDA-MB-231"}},
  "note": "Entries after “also recorded” stand apart in the source; their conditions may differ.",
  "data": [
    {"smiles": "COC(=O)c1ccc(N(Cc2ccc(C3CCCCC3)cc2)C(=O)[C@H]2CCN2S(=O)(=O)c2c(F)c(F)c(F)c(F)c2F)cc1O", "note": "[Compound 7a]", "values": [
      {"measurement": "effect on DNA-binding activity of STAT1:STAT1 homodimers", "setting": "[1]", "result": "minimal effect"},
      {"measurement": "effect on DNA-binding activity of STAT5:STAT5 homodimers", "setting": "[2]", "result": "minimal effect"},
      {"measurement": "EC50", "setting": "[3]", "result": 2500, "unit": "nM"},
      {"measurement": "EC50", "setting": "[4]", "result": 4.3, "unit": "µM"}
    ]},
    {"smiles": "O=C1NC(=O)c2cc(N(Cc3ccc(C4CCCCC4)cn3)C(=O)[C@H]3CCN3S(=O)(=O)c3c(F)c(F)c(F)c(F)c3F)ccc21", "note": "[Compound 9k]", "values": [
      {"measurement": "effect on DNA-binding activity of STAT5:STAT5 homodimers", "setting": "[2]", "result": "minimal effect"},
      {"measurement": "viability, anchorage-dependent and independent growth, and colony formation", "setting": "[5]; at 1 μM or less", "result": "strongly inhibited"},
      {"measurement": "inhibition of colony formation", "setting": "[6]; 0.5 μM", "result": "minimal to moderate inhibition of colony formation"},
      {"measurement": "inhibition of colony formation", "setting": "[6]; 1 μM", "result": "significant inhibition"},
      {"measurement": "cell growth MDA-MB-231, trypan blue exclusion", "setting": "[7]", "result": "strongly inhibited cell growth"},
      {"measurement": "cell growth MCF-7, trypan blue exclusion", "setting": "[8]", "result": "no effect"},
      {"measurement": "earliest time of inhibition of STAT3 DNA-binding activity in cells", "setting": "[9]", "result": 5, "unit": "min"},
      {"measurement": "constitutive STAT3 DNA-binding activity in cells", "setting": "[9]", "result": "inhibited to variable degrees"},
      {"measurement": "pY705STAT3 in breast cancer cells", "setting": "[10]", "result": "inhibited pY705STAT3 in dose- and time-dependent manner; also recorded: bounced back by 24 h"}
    ]},
    {"smiles": "CC(=O)c1cc2c(o1)C(=O)c1ccccc1C2=O", "note": "[napabucasin, reference compound]", "values": [
      {"measurement": "direct effect on STAT3 activity in the DNA-binding assay/EMSA", "setting": "[11]", "result": "minimal direct effect"},
      {"measurement": "constitutive STAT3 DNA-binding activity in cells", "setting": "[9]", "result": "weak to moderate effects"},
      {"measurement": "pY705STAT3 in breast cancer cells", "setting": "[10]", "result": "weak to moderate effects"}
    ]},
    {"smiles": "COc1ccc(S(=O)(=O)Nc2cc(-c3c(O)ccc4ccccc34)c(O)c3ccccc23)cc1", "note": "[Compound C188-9]", "values": [
      {"measurement": "direct effect on STAT3 activity in the DNA-binding assay/EMSA", "setting": "[11]", "result": "minimal direct effect"},
      {"measurement": "stronger activity against MCF-7 than MDA-MB-231", "setting": "[12]", "result": 2, "unit": "fold"}
    ]},
    {"smiles": "COC(=O)c1ccc(N(Cc2ccc(C3CCCCC3)cc2)C(=O)[C@H]2CCN2S(=O)(=O)c2c(F)c(F)c(F)c(F)c2F)c(F)c1", "note": "[Compound 7b]", "values": [
      {"measurement": "effect on DNA-binding activity of STAT1:STAT1 homodimers", "setting": "[1]", "result": "minimal effect"},
      {"measurement": "effect on DNA-binding activity of STAT5:STAT5 homodimers", "setting": "[2]", "result": "minimal effect"},
      {"measurement": "EC50", "setting": "[4]", "result": 6, "unit": "µM"}
    ]},
    {"smiles": "COC(=O)c1ccc(N(Cc2ccc(C3CCCCC3)nc2)C(=O)[C@H]2CCN2S(=O)(=O)c2c(F)c(F)c(F)c(F)c2F)cc1O", "note": "[Compound 7c]", "values": [
      {"measurement": "EC50", "setting": "[4]", "result": 3.6, "unit": "µM"}
    ]},
    {"smiles": "O=C([C@H]1CCN1S(=O)(=O)c1c(F)c(F)c(F)c(F)c1F)N(Cc1ccc(C2CCCCC2)cc1)c1ccc(-c2nnn[nH]2)cc1", "note": "[Compound 6e]", "values": [
      {"measurement": "EC50", "setting": "[13]", "result": "> 10", "unit": "µM"},
      {"measurement": "activity against breast cancer cells", "setting": "[5]; up to 10 μM", "result": "weak cellular activity"}
    ]},
    {"smiles": "O=C(O)c1ccc(N(Cc2ccc(C3CCCCC3)cc2)C(=O)C2CN(S(=O)(=O)c3c(F)c(F)c(F)c(F)c3F)C2)cc1O", "note": "[Compound 5c]", "values": [
      {"measurement": "EMSA IC50", "setting": "[11]; STAT3:DNA complexes, hSIE probe, 30 min preincubation at room temperature", "result": "loss of activity"}
    ]},
    {"smiles": "CNC(=O)c1ccc(N(Cc2ccc(C3CCCCC3)cn2)C(=O)[C@H]2CCN2S(=O)(=O)c2c(F)c(F)c(F)c(F)c2F)cc1O", "note": "[Compound 8q]", "values": [
      {"measurement": "effect on DNA-binding activity of STAT5:STAT5 homodimers", "setting": "[2]", "result": "minimal effect"},
      {"measurement": "inhibition of colony formation", "setting": "[6]; 1 μM", "result": "does not show any inhibitory effect"},
      {"measurement": "cell growth MDA-MB-231, trypan blue exclusion", "setting": "[7]", "result": "good activity"},
      {"measurement": "cell growth MCF-7, trypan blue exclusion", "setting": "[8]", "result": "no effect"},
      {"measurement": "earliest time of inhibition of STAT3 DNA-binding activity in cells", "setting": "[9]", "result": 360, "unit": "min"},
      {"measurement": "constitutive STAT3 DNA-binding activity in cells", "setting": "[9]", "result": "inhibited to variable degrees"},
      {"measurement": "pY705STAT3 in breast cancer cells", "setting": "[10]", "result": "inhibited pY705STAT3 in dose- and time-dependent manner"}
    ]}
  ]
}
